Measured values from ChEMBL document CHEMBL4152203, “Antiproliferative hydrogen sulfide releasing evodiamine derivatives and their apoptosis inducing properties” (Eur J Med Chem, 2018).
Active and inactive are the calls of the source. The calls are words filed in the database; no cut-off is given here.

How the values were obtained:
HL-60 [1] = test: Cell cycle arrest in human HL60 cells assessed as accumulation at G1 phase at 0.3 uM after 48 hrs by propidium iodide/RNase A staining-based flow cytometric analysis (reference value: 65.75%); type: functional
HL-60 [2] = test: Induction of apoptosis in human HL60 cells assessed as viable cells at 1.2 uM after 48 hrs by Annexin V-FITC/propidium iodide staining-based flow cytometric analysis (reference value: 95.56%); type: functional; conditions: HL-60, 48 h, read-out: Activity
HL-60 [3] = test: Cell cycle arrest in human HL60 cells assessed as accumulation at S phase at 0.3 uM after 48 hrs by propidium iodide/RNase A staining-based flow cytometric analysis (reference value: 24.06%); type: functional
HL-60 [4] = test: Cell cycle arrest in human HL60 cells assessed as accumulation at G2/M phase at 1.2 uM after 48 hrs by propidium iodide/RNase A staining-based flow cytometric analysis (reference value: 10.19%); type: functional
HL-60 [5] = test: Induction of apoptosis in human HL60 cells assessed as early apoptotic cells at 0.3 uM after 48 hrs by Annexin V-FITC/propidium iodide staining-based flow cytometric analysis (reference value: 2.31%); type: functional
HL-60 [6] = test: Induction of apoptosis in human HL60 cells assessed as upregulation of caspase9 level at 0.3 to 1.2 uM after 48 hrs by Western blot analysis; type: functional, cell-based
How it was run: (§1)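 HL-60 treated in triplicate with 0.3, 0.6 or 1.2 μM compound; exposure is 72 h in the methods and 48 h in the legend. Lysates were run on 10% SDS-PAGE, transferred to nitrocellulose, blocked in 5% milk, and probed overnight at 4 °C with monoclonal antibodies (Bcl-2, Bax, cytochrome c, caspase-9/-3, p53, cyclin B1, cdc2). ECL detection; densitometry relative to GAPDH.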

HL-60 [7] = test: Induction of apoptosis in human HL60 cells assessed as early apoptotic cells at 0.6 uM after 48 hrs by Annexin V-FITC/propidium iodide staining-based flow cytometric analysis (reference value: 1.11%); type: functional
Caco-2 = test: Antiproliferative activity against human Caco2 cells after 72 hrs by MTT assay; type: functional, cell-based; conditions: Caco-2, 72 h
How it was run: (§2)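 Cells seeded and pre-incubated 24 h at 37 °C, 5% CO2, then exposed to compounds for 72 h. MTT (5 mg/mL stock) added for 4 h, formazan dissolved in DMSO for 10 min at room temperature, absorbance read at 570 nm. 0.1% DMSO as negative and 5-FU as positive reference. IC50 derived from inhibition ratios; mean ± SD of three independent experiments.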

HL-60 [8] = test: Induction of mitochondrial membrane potential loss in human HL60 cells assessed as cell population with intact mitochondrial membrane potential at 0.3 uM after 48 hrs by JC1 staining-based flow cytometry analysis (reference value: 92.35%); type: functional
HL-60 [9] = test: Induction of apoptosis in human HL60 cells assessed as increase in p53 protein level at 0.3 to 1.2 uM after 48 hrs by Western blot analysis; type: functional, cell-based; how it was run: as §1
HL-60 [10] = test: Cell cycle arrest in human HL60 cells assessed as accumulation at S phase at 1.2 uM after 48 hrs by propidium iodide/RNase A staining-based flow cytometric analysis (reference value: 24.06%); type: functional
HL-60 [11] = test: Induction of apoptosis in human HL60 cells assessed as upregulation of caspase3 level at 0.3 to 1.2 uM after 48 hrs by Western blot analysis; type: functional, cell-based; how it was run: as §1
HL-60 [12] = test: Cell cycle arrest in human HL60 cells assessed as accumulation at G1 phase at 0.6 uM after 48 hrs by propidium iodide/RNase A staining-based flow cytometric analysis (reference value: 65.75%); type: functional
HL-60 [13] = test: Antiproliferative activity against human HL60 cells after 72 hrs by MTT assay; type: functional, cell-based; conditions: HL-60, 72 h; how it was run: as §2
HL-60 [14] = test: Induction of apoptosis in human HL60 cells assessed as morphological changes by measuring nuclear fragmentation at 0.3 to 1.2 uM after 48 hrs by Hoechst 33258 staining-based fluorescence microscopic analysis; type: functional, cell-based
How it was run: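 HL-60 pre-incubated 24 h, then treated 48 h with 0, 0.3, 0.6 or 1.2 μM compound or vehicle. Cells were harvested, washed twice in PBS, stained with Hoechst 33258 (2 mg/mL in PBS) for 15 min at room temperature in darkness, washed, mounted and examined by fluorescence microscopy with a DAPI filter.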

HL-60 [15] = test: Induction of apoptosis in human HL60 cells assessed as apoptotic cells after 48 hrs by Annexin V-FITC/propidium iodide staining-based flow cytometric analysis; type: functional, cell-based
HL-60 [16] = test: Induction of apoptosis in human HL60 cells assessed as early apoptotic cells at 1.2 uM after 48 hrs by Annexin V-FITC/propidium iodide staining-based flow cytometric analysis (reference value: 1.11%); type: functional
HL-60 [17] = test: Induction of apoptosis in human HL60 cells assessed as necrotic cells at 0.3 uM after 48 hrs by Annexin V-FITC/propidium iodide staining-based flow cytometric analysis (reference value: 0.02%); type: functional
SGC-7901 = test: Antiproliferative activity against human SGC7901 cells after 72 hrs by MTT assay; type: functional, cell-based; conditions: SGC-7901, 72 h; how it was run: as §2
HL-60 [18] = test: Induction of apoptosis in human HL60 cells assessed as decrease in cdc2 protein expression level at 0.3 to 1.2 uM after 48 hrs by Western blot analysis; type: functional, cell-based; how it was run: as §1
HL-60 [19] = test: Induction of mitochondrial membrane potential loss in human HL60 cells assessed as cell population with mitochondrial membrane potential collapse at 0.6 uM after 48 hrs by JC1 staining-based flow cytometry analysis (reference value: 7.65%); type: functional
HL-60 [20] = test: Induction of apoptosis in human HL60 cells assessed as viable cells at 0.6 uM after 48 hrs by Annexin V-FITC/propidium iodide staining-based flow cytometric analysis (reference value: 95.56%); type: functional; conditions: HL-60, 48 h, read-out: Activity
HL-60 [21] = test: Induction of apoptosis in human HL60 cells assessed as early apoptotic cells at 1.2 uM after 48 hrs by Annexin V-FITC/propidium iodide staining-based flow cytometric analysis (reference value: 2.31%); type: functional
HL-60 [22] = test: Cell cycle arrest in human HL60 cells assessed as accumulation at S phase at 0.6 uM after 48 hrs by propidium iodide/RNase A staining-based flow cytometric analysis (reference value: 24.06%); type: functional
HL-60 [23] = test: Induction of mitochondrial membrane potential loss in human HL60 cells assessed as cell population with mitochondrial membrane potential collapse at 0.3 uM after 48 hrs by JC1 staining-based flow cytometry analysis (reference value: 7.65%); type: functional
HL-60 [24] = test: Induction of apoptosis in human HL60 cells assessed as viable cells at 0.3 uM after 48 hrs by Annexin V-FITC/propidium iodide staining-based flow cytometric analysis (reference value: 95.56%); type: functional; conditions: HL-60, 48 h, read-out: Activity
HL-60 [25] = test: Induction of apoptosis in human HL60 cells assessed as necrotic cells at 0.6 uM after 48 hrs by Annexin V-FITC/propidium iodide staining-based flow cytometric analysis (reference value: 0.02%); type: functional
HL-60 [26] = test: Induction of apoptosis in human HL60 cells assessed as increase in cytosolic cytochrome c level at 0.3 to 1.2 uM after 48 hrs by Western blot analysis; type: functional, cell-based; how it was run: as §1
HL-60 [27] = test: Induction of mitochondrial membrane potential loss in human HL60 cells assessed as cell population with intact mitochondrial membrane potential at 0.6 uM after 48 hrs by JC1 staining-based flow cytometry analysis (reference value: 92.35%); type: functional
Bel-7402 = test: Antiproliferative activity against human Bel7402 cells after 72 hrs by MTT assay; type: functional, cell-based; conditions: Bel-7402, 72 h; how it was run: as §2

IC50 (Caco-2): 2020 nM
IC50 (HL-60 [13]): 580 nM
IC50 (SGC-7901): > 50000 nM
IC50 (Bel-7402): 48900 nM
SMILES: CN1c2ccccc2C(=O)N2CCc3c(n(CCCCC(=O)OCCCCOc4ccc(-c5cc(=S)ss5)cc4)c4ccccc34)C21 (stereo not given)
Activity (HL-60 [1]): 47.1%
viability at 1.2 µM (HL-60 [2]): 39.2%
Activity (HL-60 [3]): 41.49%
Activity (HL-60 [4]): 22.02%
Activity (HL-60 [5]): 6.74%
Activity (HL-60 [6]): Active
Activity (HL-60 [7]): 15.56%
Activity (HL-60 [8]): 86.67%
Activity (HL-60 [9]): Active
Activity (HL-60 [10]): 42.66%
Activity (HL-60 [11]): Active
Activity (HL-60 [12]): 38.55%
Activity (HL-60 [14]): Active
Activity (HL-60 [15]): Dose-dependent effect
Activity (HL-60 [16]): 12.6%
Activity (HL-60 [17]): 0.06%
Activity (HL-60 [18]): Active
Activity (HL-60 [19]): 21.32%
viability at 0.6 µM (HL-60 [20]): 64.5%
Activity (HL-60 [21]): 48.08%
Activity (HL-60 [22]): 41.81%
Activity (HL-60 [23]): 13.33%
viability at 0.3 µM (HL-60 [24]): 88.7%
Activity (HL-60 [25]): 0.48%
Activity (HL-60 [26]): Active
Activity (HL-60 [27]): 78.68%
